This is an account of results in ChEMBL document CHEMBL4265973, “Broad-spectrum antibacterial amphiphilic aminoglycosides: A new focus on the structure of the lipophilic groups extends the series of active dialkyl neamines” (Eur J Med Chem, 2018).

Converted amounts (≈) assume the structure as drawn. The source made the active and inactive calls. The rule behind the calls is not given here.

The test system of series [1] is J774. Put plainly: (§1) Cytotoxicity against mouse J774 cells assessed as cell viability at 10 uM after 24 hrs by MTT assay relative to control. The class given is cell-based. The note with it: j774, 24 h, 10 µM. In a few lines:
(§2)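 Murine J774 macrophages are exposed for 24 h to compound at 10 or 30 µM, then given 0.2 mg/mL MTT for 1 h. The reaction is stopped with DMSO and OD read at 570 nm; viability is metabolic activity as % of control. The number of independent experiments is given per value.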

The test system of series [2] is J774. Put plainly: (§3) Cytotoxicity against mouse J774 cells assessed as cell viability at 30 uM after 24 hrs by MTT assay relative to control. The class given is cell-based. The note with it: j774, 24 h, 30 µM. In a few lines: as §2
Series [3] deals with Pseudomonas aeruginosa. The series is described as follows: Antibacterial activity against Pseudomonas aeruginosa FO3 harboring AAC6'-2A by microdilution assay. Format: functional. In a few lines: (§4)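 Broth microdilution MIC per CLSI recommendations, fresh culture in cation-adjusted Mueller-Hinton broth, starting inoculum 10^6 cells.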
A general note: In broth dilution the organism is exposed to a series of concentrations in liquid medium.

Series [4] concerns Staphylococcus aureus. Put plainly: Antibacterial activity against Staphylococcus aureus ATCC 25923 by microdilution assay. The class given is functional. In a few lines:
as §4

For series [5], the system named is Acinetobacter lwoffii. Put plainly: Antibacterial activity against Acinetobacter lwoffii AI.88-483 harboring APH3'-6A by microdilution assay. Format: functional. The gist of the method: as §4
The subject of series [6] is Escherichia coli. Put plainly: Antibacterial activity against Escherichia coli L8058.1 harboring ANT2'-1A by microdilution assay. The class given is functional. In a few lines:
as §4

For series [7], the system named is Staphylococcus aureus. Put plainly: Antibacterial activity against methicillin-resistant Staphylococcus aureus ATCC 33592 by microdilution assay. Format: functional. In a few lines: as §4
Series [8] relates to Pseudomonas aeruginosa. The series is described as follows: Antibacterial activity against Pseudomonas aeruginosa PA406 harboring triABC deletion mutant by microdilution assay. Format: functional. The gist of the method: as §4
Series [9] has as its system Pseudomonas aeruginosa. The series is described as follows: Antibacterial activity against Pseudomonas aeruginosa ATCC 27853 after 15 to 38 days by microdilution assay. Format: functional.
Series [10] in a line: as §1. Format: cell-based. The note with it: J774 cells, read-out: Activity. In a few lines:
as §2

A short description of series [11]: as §3. Format: cell-based. The note with it: J774 cells, read-out: Activity. In a few lines: as §2
Series [12] concerns Pseudomonas aeruginosa. The series is described as follows: Antibacterial activity against Pseudomonas aeruginosa ATCC 27853 by microdilution assay. Format: functional. The gist of the method: (§5)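 Broth microdilution per CLSI recommendations, using a fresh culture in cation-adjusted Mueller-Hinton broth (CA-MHB) and a starting inoculum of 10^6 cells; the MIC is the value read.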

Series [13] deals with Klebsiella pneumoniae. The series is described as follows: Antibacterial activity against Klebsiella pneumoniae 700603 by microdilution assay. The class given is functional. In a few lines: as §5
Series [14] deals with Escherichia coli. The series is described as follows: Antibacterial activity against Escherichia coli PAZ505H8101 harboring AAC6'-1B by microdilution assay. The class given is functional. The gist of the method:
as §4

The subject of series [15] is Pseudomonas aeruginosa. Put plainly: Antibacterial activity against Pseudomonas aeruginosa PA22 harboring surexp MexXY by microdilution assay. The class given is functional. The gist of the method: as §4
Series [16] concerns Staphylococcus aureus. The series is described as follows: Antibacterial activity against Staphylococcus aureus SA-1 expressing NorA pump by microdilution assay.
The test system of series [17] is Escherichia coli. The series is described as follows: microbe, parasite or virus in culture. The note with it: ATCC 25922.
In series [18] the test system is Acinetobacter lwoffii. The series is described as follows: Antibacterial activity against Acinetobacter lwoffii ATCC 17925 by microdilution assay. The class given is functional. In a few lines:
as §5

Series [19] concerns Pseudomonas aeruginosa. Put plainly: Antibacterial activity against Pseudomonas aeruginosa ATCC 27853 measured over 1 month by microdilution assay. Format: functional, organism-based. In a few lines: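 Serial passage of P. aeruginosa ATCC 27853 held continuously at half the MIC for up to 38 days. […] The new minimal inhibitory concentration is read by visual inspection, confirmed by agar dilution, and the drug level raised to match.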

In series [20] the test system is Pseudomonas aeruginosa. The series is described as follows: microbe, parasite or virus in culture. The note with it: ATCC 27853.

Take GENTAMICIN: the Activity stood at 88.4% in series [1] and 82.9% in series [2].
With `CCCCCCCCCO[C@@H]1[C@@H](N)[C@@H](O[C@H]2[C@H](O)[C@@H](OCCCCCCCCC)[C@H](N)C[C@@H]2N)O[C@H](CN)[C@H]1O`, the MIC in series [3] is 4 to 8 µg/mL (≈ 6.96 to 13.9 µM); in series [4] it was 1 µg/mL (≈ 1.74 µM); in series [5] it was 16 µg/mL (≈ 27.8 µM); in series [6] it was 2 to 4 µg/mL (≈ 3.48 to 6.96 µM); in series [7] it was 2 to 4 µg/mL (≈ 3.48 to 6.96 µM); in series [8], 2 to 4 µg/mL (≈ 3.48 to 6.96 µM). Further, the MIC in series [9] is 4 µg/mL (≈ 6.96 µM); in [12], 2 to 4 µg/mL (≈ 3.48 to 6.96 µM); in series [13] it was 4 µg/mL (≈ 6.96 µM); in [14] it was 2 to 4 µg/mL (≈ 3.48 to 6.96 µM); in series [15], 4 µg/mL (≈ 6.96 µM); in series [16] it was 1 µg/mL (≈ 1.74 µM). Further, the MIC was 2 to 4 µg/mL (≈ 3.48 to 6.96 µM) in [17] and 2 µg/mL (≈ 3.48 µM) in [18]. For the same molecule, the viability at 24 h, 10 µM in series [10] was 86.7%. Also, in [11], the viability at 24 h, 30 µM stood at 67.4%.
`NC[C@H]1O[C@H](O[C@H]2[C@H](O)[C@@H](OCCCc3ccc4ccccc4c3)[C@H](N)C[C@@H]2N)[C@H](N)[C@@H](OCCCc2ccc3ccccc3c2)[C@@H]1O`: the MIC is 16 µg/mL (≈ 24.3 µM) in [3]; 2 µg/mL (≈ 3.04 µM) in series [4]; 32 to 64 µg/mL (≈ 48.6 to 97.1 µM) in series [5]; 16 µg/mL (≈ 24.3 µM) in series [6]; 2 µg/mL (≈ 3.04 µM) in [7]; 2 to 4 µg/mL (≈ 3.04 to 6.07 µM) in series [8]. Moreover, the MIC in series [12] is 8 to 16 µg/mL (≈ 12.1 to 24.3 µM); in series [13], 32 µg/mL (≈ 48.6 µM); in [14], 4 to 8 µg/mL (≈ 6.07 to 12.1 µM); in series [15], 16 µg/mL (≈ 24.3 µM); in [16], 2 µg/mL (≈ 3.04 µM); in series [17], 8 µg/mL (≈ 12.1 µM). This molecule also showed an MIC in series [18] of 4 µg/mL (≈ 6.07 µM). Further, the outcome in series [19] was Active. The viability at 24 h, 10 µM in series [10] is 91.1%. Moreover, the viability at 24 h, 30 µM in series [11] stood at 89.5%.
On to `O=C(O)c1cn(C2CC2)c2cc(N3CCNCC3)c(F)cc2c1=O` [CIPROFLOXACIN], for which the outcome in [19] was Active. Besides, the MIC in [20] turned out to be 16 µg/mL (≈ 48.3 µM).
